ChEMBL document CHEMBL2057083, “Development of new carbon-11 labelled radiotracers for imaging GABAA- and GABAB-benzodiazepine receptors” (Bioorg Med Chem, 2012)
Values belong to the compound of their own block, whether it stands above or below them.

Assays:
[1] = Lipophilicity, log D in octanol/buffer at pH 7.4 by shake-flask method
Rattus norvegicus [2] = experiment: Biodistribution in Sprague-Dawley rat cortex (front) at 37 MBq, iv measured 15 mins post injection; type: ADME, organism-based; settings: in vivo, 0.25 h
Hippocampus [3] = experiment: Biodistribution in Sprague-Dawley rat hippocampus at 37 MBq, iv measured 60 mins post injection; type: ADME, organism-based; settings: in vivo, 1 h
Brain [4] = experiment: Biodistribution in Sprague-Dawley rat rest of brain at 37 MBq, iv measured 15 mins post injection; type: ADME, organism-based; settings: in vivo, 0.25 h
Brain [5] = experiment: Biodistribution in Sprague-Dawley rat rest of brain at 37 MBq, iv measured 5 mins post injection; type: ADME, organism-based; settings: in vivo
Striatum [6] = experiment: Biodistribution in Sprague-Dawley rat striatum at 37 MBq, iv measured 5 mins post injection; type: ADME, organism-based; settings: in vivo
Hippocampus [7] = experiment: Biodistribution in Sprague-Dawley rat hippocampus at 37 MBq, iv measured 15 mins post injection; type: ADME, organism-based; settings: in vivo, 0.25 h
Striatum [8] = experiment: Biodistribution in Sprague-Dawley rat striatum at 37 MBq, iv measured 2 mins post injection; type: ADME, organism-based; settings: in vivo
Blood [9] = experiment: Biodistribution in Sprague-Dawley rat blood at 37 MBq, iv measured 2 mins post injection; type: ADME, organism-based; settings: in vivo
Thalamus [10] = experiment: Biodistribution in Sprague-Dawley rat thalamus at 37 MBq, iv measured 5 mins post injection; type: ADME, organism-based; settings: in vivo
Summary of the method: (§1)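 Conscious rats received the radiotracer by tail-vein injection and were killed by decapitation at the stated time. Brains were removed, and regions were excised, blotted, weighed and counted for radioactivity. Uptake is given as decay-corrected %ID/g.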

Blood [11] = experiment: Biodistribution in Sprague-Dawley rat blood at 37 MBq, iv measured 30 mins post injection; type: ADME, organism-based; settings: in vivo, 0.5 h
Brain [12] = experiment: Biodistribution in Sprague-Dawley rat rest of brain at 37 MBq, iv measured 60 mins post injection; type: ADME, organism-based; settings: in vivo, 1 h
Cerebellum [13] = experiment: Biodistribution in Sprague-Dawley rat cerebellum at 37 MBq, iv measured 30 mins post injection; type: ADME, organism-based; settings: in vivo, 0.5 h
Thalamus [14] = experiment: Biodistribution in Sprague-Dawley rat thalamus at 37 MBq, iv measured 60 mins post injection; type: ADME, organism-based; settings: in vivo, 1 h; summary of the method: as §1
Thalamus [15] = experiment: Biodistribution in Sprague-Dawley rat thalamus at 37 MBq, iv measured 30 mins post injection; type: ADME, organism-based; settings: in vivo, 0.5 h; summary of the method: as §1
Rattus norvegicus [16] = experiment: Biodistribution in Sprague-Dawley rat cortex (rest) at 37 MBq, iv measured 5 mins post injection; type: ADME, organism-based; settings: in vivo
Blood [17] = experiment: Biodistribution in Sprague-Dawley rat blood at 37 MBq, iv measured 5 mins post injection; type: ADME, organism-based; settings: in vivo
Cerebellum [18] = experiment: Biodistribution in Sprague-Dawley rat cerebellum at 37 MBq, iv measured 60 mins post injection; type: ADME, organism-based; settings: in vivo, 1 h
Rattus norvegicus [19] = experiment: Biodistribution in Sprague-Dawley rat hipothalamus at 37 MBq, iv measured 15 mins post injection; type: ADME, organism-based, Hypothalamus; settings: in vivo, 0.25 h; summary of the method: as §1
Cerebellum [20] = experiment: Biodistribution in Sprague-Dawley rat cerebellum at 37 MBq, iv measured 5 mins post injection; type: ADME, organism-based; settings: in vivo
Rattus norvegicus [21] = experiment: Biodistribution in Sprague-Dawley rat cortex (rest) at 37 MBq, iv measured 60 mins post injection; type: ADME, organism-based; settings: in vivo, 1 h
Rattus norvegicus [22] = experiment: Biodistribution in Sprague-Dawley rat cortex (front) at 37 MBq, iv measured 60 mins post injection; type: ADME, organism-based; settings: in vivo, 1 h
Striatum [23] = experiment: Biodistribution in Sprague-Dawley rat striatum at 37 MBq, iv measured 60 mins post injection; type: ADME, organism-based; settings: in vivo, 1 h
Brain [24] = experiment: Biodistribution in Sprague-Dawley rat rest of brain at 37 MBq, iv measured 2 mins post injection; type: ADME, organism-based; settings: in vivo
Brain [25] = experiment: Biodistribution in Sprague-Dawley rat rest of brain at 37 MBq, iv measured 30 mins post injection; type: ADME, organism-based; settings: in vivo, 0.5 h
Thalamus [26] = experiment: Biodistribution in Sprague-Dawley rat thalamus at 37 MBq, iv measured 15 mins post injection; type: ADME, organism-based; settings: in vivo, 0.25 h; summary of the method: as §1
Blood [27] = experiment: Biodistribution in Sprague-Dawley rat blood at 37 MBq, iv measured 60 mins post injection; type: ADME, organism-based; settings: in vivo, 1 h
Striatum [28] = experiment: Biodistribution in Sprague-Dawley rat striatum at 37 MBq, iv measured 15 mins post injection; type: ADME, organism-based; settings: in vivo, 0.25 h
Rattus norvegicus [29] = experiment: Biodistribution in Sprague-Dawley rat hipothalamus at 37 MBq, iv measured 5 mins post injection; type: ADME, organism-based, Hypothalamus; settings: in vivo; summary of the method: as §1
Cerebellum [30] = experiment: Biodistribution in Sprague-Dawley rat cerebellum at 37 MBq, iv measured 2 mins post injection; type: ADME, organism-based; settings: in vivo
Rattus norvegicus [31] = experiment: Biodistribution in Sprague-Dawley rat cortex (front) at 37 MBq, iv measured 5 mins post injection; type: ADME, organism-based; settings: in vivo
Rattus norvegicus [32] = experiment: Biodistribution in Sprague-Dawley rat cortex (rest) at 37 MBq, iv measured 2 mins post injection; type: ADME, organism-based; settings: in vivo
Rattus norvegicus [33] = experiment: Biodistribution in Sprague-Dawley rat hipothalamus at 37 MBq, iv measured 60 mins post injection; type: ADME, organism-based, Hypothalamus; settings: in vivo, 1 h; summary of the method: as §1
Blood [34] = experiment: Biodistribution in Sprague-Dawley rat blood at 37 MBq, iv measured 15 mins post injection; type: ADME, organism-based; settings: in vivo, 0.25 h
Hippocampus [35] = experiment: Biodistribution in Sprague-Dawley rat hippocampus at 37 MBq, iv measured 5 mins post injection; type: ADME, organism-based; settings: in vivo
Hippocampus [36] = experiment: Biodistribution in Sprague-Dawley rat hippocampus at 37 MBq, iv measured 2 mins post injection; type: ADME, organism-based; settings: in vivo
Rattus norvegicus [37] = experiment: Biodistribution in Sprague-Dawley rat cortex (front) at 37 MBq, iv measured 30 mins post injection; type: ADME, organism-based; settings: in vivo, 0.5 h
Rattus norvegicus [38] = experiment: Biodistribution in Sprague-Dawley rat hipothalamus at 37 MBq, iv measured 30 mins post injection; type: ADME, organism-based, Hypothalamus; settings: in vivo, 0.5 h; summary of the method: as §1
Thalamus [39] = experiment: Biodistribution in Sprague-Dawley rat thalamus at 37 MBq, iv measured 2 mins post injection; type: ADME, organism-based; settings: in vivo
Rattus norvegicus [40] = experiment: Biodistribution in Sprague-Dawley rat hipothalamus at 37 MBq, iv measured 2 mins post injection; type: ADME, organism-based, Hypothalamus; settings: in vivo
Rattus norvegicus [41] = experiment: Biodistribution in Sprague-Dawley rat cortex (front) at 37 MBq, iv measured 2 mins post injection; type: ADME, organism-based; settings: in vivo
Cerebellum [42] = experiment: Biodistribution in Sprague-Dawley rat cerebellum at 37 MBq, iv measured 15 mins post injection; type: ADME, organism-based; settings: in vivo, 0.25 h
Hippocampus [43] = experiment: Biodistribution in Sprague-Dawley rat hippocampus at 37 MBq, iv measured 30 mins post injection; type: ADME, organism-based; settings: in vivo, 0.5 h
Striatum [44] = experiment: Biodistribution in Sprague-Dawley rat striatum at 37 MBq, iv measured 30 mins post injection; type: ADME, organism-based; settings: in vivo, 0.5 h
Rattus norvegicus [45] = experiment: Biodistribution in Sprague-Dawley rat cortex (rest) at 37 MBq, iv measured 30 mins post injection; type: ADME, organism-based; settings: in vivo, 0.5 h
Rattus norvegicus [46] = experiment: Biodistribution in Sprague-Dawley rat cortex (rest) at 37 MBq, iv measured 15 mins post injection; type: ADME, organism-based; settings: in vivo, 0.25 h

- logD [1]: 4.12
Structure (SMILES): Cc1nc(O[11CH3])ccc1-c1cccc2c(N)c3c(nc12)CN(C1CCC1)C3=O

- Drug uptake (Rattus norvegicus [2]): 0.14 % ID/g
- Drug uptake (Hippocampus [3]): 0.11 % ID/g
- Drug uptake (Brain [4]): 0.11 % ID/g
- Drug uptake (Brain [5]): 0.11 % ID/g
- Drug uptake (Striatum [6]): 0.11 % ID/g
- Drug uptake (Hippocampus [7]): 0.1 % ID/g
- Drug uptake (Striatum [8]): 0.1 % ID/g
- Drug uptake (Blood [9]): 0.18 % ID/g
- Drug uptake (Thalamus [10]): 0.12 % ID/g
- Drug uptake (Blood [11]): 0.09 % ID/g
- Drug uptake (Brain [12]): 0.11 % ID/g
- Drug uptake (Cerebellum [13]): 0.13 % ID/g
- Drug uptake (Thalamus [14]): 0.14 % ID/g
- Drug uptake (Thalamus [15]): 0.12 % ID/g
- Drug uptake (Rattus norvegicus [16]): 0.13 % ID/g
- Drug uptake (Blood [17]): 0.12 % ID/g
- Drug uptake (Cerebellum [18]): 0.11 % ID/g
- Drug uptake (Rattus norvegicus [19]): 0.1 % ID/g
- Drug uptake (Cerebellum [20]): 0.14 % ID/g
- Drug uptake (Rattus norvegicus [21]): 0.13 % ID/g
- Drug uptake (Rattus norvegicus [22]): 0.13 % ID/g
- Drug uptake (Striatum [23]): 0.11 % ID/g
- Drug uptake (Brain [24]): 0.1 % ID/g
- Drug uptake (Brain [25]): 0.12 % ID/g
- logD [1]: 3.2
- Drug uptake (Thalamus [26]): 0.13 % ID/g
- Drug uptake (Blood [27]): 0.13 % ID/g
- Drug uptake (Striatum [28]): 0.12 % ID/g
- Drug uptake (Rattus norvegicus [29]): 0.11 % ID/g
- Drug uptake (Cerebellum [30]): 0.13 % ID/g
- Drug uptake (Rattus norvegicus [31]): 0.13 % ID/g
- Drug uptake (Rattus norvegicus [32]): 0.13 % ID/g
- Drug uptake (Rattus norvegicus [33]): 0.11 % ID/g
- Drug uptake (Blood [34]): 0.87 % ID/g
- Drug uptake (Hippocampus [35]): 0.1 % ID/g
- Drug uptake (Hippocampus [36]): 0.08 % ID/g
- Drug uptake (Rattus norvegicus [37]): 0.14 % ID/g
- Drug uptake (Rattus norvegicus [38]): 0.1 % ID/g
- Drug uptake (Thalamus [39]): 0.1 % ID/g
- Drug uptake (Rattus norvegicus [40]): 0.11 % ID/g
- Drug uptake (Rattus norvegicus [41]): 0.12 % ID/g
- Drug uptake (Cerebellum [42]): 0.12 % ID/g
- Drug uptake (Hippocampus [43]): 0.11 % ID/g
- Drug uptake (Striatum [44]): 0.12 % ID/g
- Drug uptake (Rattus norvegicus [45]): 0.13 % ID/g
- Drug uptake (Rattus norvegicus [46]): 0.13 % ID/g
Structure (SMILES): CC(NCCC(c1ccccc1)c1ccccc1)c1ccc(O[11CH3])c(Cl)c1 (racemic)
